From PubChem
An excerpt weighted towards active compounds, which were near 9.8% of everything screened.
WT yeast gro inh – growth inhibition of WT strain, primary screen, mitochondrial fusion inhibitor project, WT and mutant strains, chemical genetic. actives 2.1% (n = 190,000). AID 1362, 2008. mitochondrial fusion phenotypic screen. inhibition, % at 10 µM; in the data active = inhibition above about 58%; tested in S. cerevisiae
Rad51 HR inh – human RAD51 strand exchange inhibitors, primary screen, biochemical, fluorescence; AID 1385, 2008; actives 0.085% (n = 200,000); inhibition, % at 10 µM; DNA repair protein RAD51 homolog 1 (Homo sapiens), Q06609; hRad51 DNA strand exchange, fluorescence dequenching;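 active = inhibition above 40% at the single screening dose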;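 also: 0% = DMSO control wells and 100% = blanks with heterologous ssDNA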
Target sequence (Q06609 whole entry, looked up): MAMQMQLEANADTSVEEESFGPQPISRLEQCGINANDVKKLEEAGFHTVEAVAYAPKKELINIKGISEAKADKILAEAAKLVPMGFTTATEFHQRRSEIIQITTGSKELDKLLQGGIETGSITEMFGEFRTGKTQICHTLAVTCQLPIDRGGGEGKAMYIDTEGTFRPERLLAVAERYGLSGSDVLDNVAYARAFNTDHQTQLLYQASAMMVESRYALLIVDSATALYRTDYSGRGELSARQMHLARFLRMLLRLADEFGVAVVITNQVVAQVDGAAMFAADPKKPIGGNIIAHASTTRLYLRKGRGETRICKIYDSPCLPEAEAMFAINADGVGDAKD
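Assay system: Human Rad51 nucleoprotein filaments preassembled on unlabelled ssDNA | Reagent: Donor/quencher-labelled 47-bp dsDNA substrate | Doses: One concentration, 10 µM final | Times: 37 °C 15-min filament assembly, 30-min compound preincubation, 15-min exchange | Technique: Fluorescein emission 520 nm, excitation 485 nm | Benchmarks: Plate control and blank wells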
PMI activator – activators of human PMI, primary screen, biochemical, fluorescence intensity, near-Km mannose 6-phosphate; AID 1214, 2008; activation factor at 20 µM; actives 0.005% (n = 190,000); Mannose-6-phosphate isomerase (Homo sapiens), P34949; purified human PMI, coupled resazurin fluorescence, 20 min; hits give high values; 1 = vehicle control, 0 substrate-free wells;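 active = activation factor of 2 or more at 20 µM, relative to plate controls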
L major viab – Leishmania major promastigote growth inhibition, primary screen; AID 1063, 2008; inhibition, % at 10 µM; Leishmania major promastigotes, resazurin fluorescence viability; actives 9% (n = 200,000); in the data active = inhibition above about 50%;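 also: promastigotes grown with compound for 44 hours at 28 °C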
m-calpain inh – inhibitors of pig calpain II, primary screen, biochemical, fluorogenic peptide substrate, 1536-well; actives 0.37% (n = 220,000); inhibition, % at 16 µM; purified calpain II, 30 min;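 active = inhibition above about 50%, limit read from the data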
PMI act hi M6P – human PMI activators, high substrate, primary screen, biochemical, fluorescence intensity, near-saturating mannose 6-phosphate. Mannose-6-phosphate isomerase (Homo sapiens), P34949. coupled PMI enzyme assay, resazurin fluorescence, 20 min; hits give high values; 1 = untreated enzyme, 0 = substrate-free blank. activation factor at 20 µM. actives 0.34% (n = 190,000). AID 1216, 2008;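 active = activation factor of 2 or more at 20 µM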
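Test system: human phosphomannose isomerase with PGI, G6PDH, diaphorase coupling enzymes; Amount: PMI at 15 ng/mL final; Reagent: Mannose-6-phosphate 1.0 mM (near-saturating) plus 0.22 mM NADP+; Timing: 20 min, room temperature; Technique: resorufin fluorescence at Ex 544/Em 590 nm; Dosing: 20 µM single dose.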
* marks the source's active call; other numbers are inactive results; nt = no result given.

SMILES	WT yeast gro inh	Rad51 HR inh	PMI activator	L major viab	m-calpain inh	PMI act hi M6P
CN(/N=C/c1ccc(C(C)(C)C)cc1)C1=NCCN1	5	9	1	56*	36	0.9
C/C(=C\C=C(C#N)C#N)c1cc(C#N)c(N)o1	36	-43	0.6	5	11	0.3
CCOc1ccc(Nc2nc(NCC3CCCO3)c3ccccc3n2)cc1 (stereo not drawn)	57	-5	1	101*	-29	1.1
Cc1nc(-c2ccccc2)sc1C(=O)CSc1ccc(Cl)cc1	20	-3	0.8	-5	64*	0.8
O=C(C1=C[C@H](c2ccc(C(F)(F)F)cc2)C[C@H](OCc2ccc(CO)cc2)O1)N1CCN(Cc2ccc3c(c2)OCO3)CC1	48	0	0.7	45	29	0.8
CCOC(=O)C1CCCN(C(=O)c2ccc3c(c2)N(Cc2ccccc2)C(=O)c2ccccc2S3=O)C1 (stereo not drawn)	11	-10	1	27	26	1
Clc1ccc(Nc2ccccc2)nn1	nt	17	nt	nt	-1	nt
CCn1c2ccccc2c2cc(NC(=O)C(=O)N3CCOCC3)ccc21	5	3	0.7	-3	-67	0.5
Cc1ccc(SCCNC(=O)/C=C/c2ccc(Cl)cc2)cc1	11	8	1.1	51*	10	1.1
Cn1c(=O)c(=O)n(C)c2cc(S(=O)(=O)Nc3ccc4c(c3)OCCO4)ccc21	0	-8	0.9	64*	29	0.9
Cc1nc(C)c(C(=O)NCCC(c2ccccc2)c2ccccc2)o1	0	-1	1	-2	-57	1
O=C(O)CC1(CC(=O)NCc2csc(-c3cccs3)n2)CCCCC1	nt	8	nt	nt	-4	nt
O=C(NCC(c1cccnc1)N1CCN(c2ccccc2F)CC1)OCc1ccccc1 (stereo not drawn)	30	-3	0.8	96*	-26	0.9
COC(=O)NC1(C(=O)O)CCCC1	nt	6	nt	nt	-20	nt
Cc1ccccc1C(=O)N1CCc2cc(-c3nc(NC(=O)Cc4ccc5c(c4)OCO5)sc3C)ccc21	37	-2	0.8	99*	-82	0.9
COc1cc(/C=N/NC(=O)c2[nH]nc3c2CCc2ccccc2-3)ccc1O	17	9	1	14	-30	0.8
Cc1ccc2nc(C)cc(Nc3ccc([N+](=O)[O-])cc3)c2c1	18	2	0.9	101*	-20	1
CC(C)(C)C(=O)Nc1ccc(C(=O)N/N=C/c2ccccc2OC(=O)c2ccc(Cl)cc2)cc1	-9	10	1	55*	-33	1.1
CN(CCc1cn[nH]c1)Cc1nc(Cc2ccccc2)no1	-2	19	0.9	2	21	0.9
COc1cc(OC)cc(-c2nnc(Nc3nc4c(F)cccc4s3)o2)c1	14	4	1	-7	-42	1
OCCCNC(=S)Nc1ccc(Br)cc1Cl	nt	-8	nt	nt	20	nt
O=C(NC1CCCCC1)C(c1ccc(Cl)cc1)N(C(=O)c1ccccn1)c1cccnc1 (stereo not drawn)	-14	6	nt	-1	-23	nt
COC(=O)c1ccc(NC(=O)CN(c2ccc3c(c2)OCO3)S(C)(=O)=O)cc1	-25	8	0.9	64*	10	1
Cc1cccc2sc(NC(=O)C3CCN(S(=O)(=O)c4cc([N+](=O)[O-])ccc4Cl)CC3)nc12	-5	-1	1	90*	-64	1.2
COc1ccc(-c2nc(-c3cccnc3)no2)cc1OC	nt	2	nt	nt	6	nt
CCN1C(=O)c2cccc3c(NC(=O)c4ccccc4)ccc1c23	-10	-2	1	91*	-13	0.7
